ChEMBL document CHEMBL1146501, “Microbial transformation of isosteviol and inhibitory effects on Epstein-Barr virus activation of the transformation products” (J Nat Prod, 2004)

Key:
Format in all cases: cell-based
Raji [1] = assay: Inhibition of 12-O-tetradecanoylphorbol-13-acetate-induced EBV-early antigen activation in human Raji cells assessed as EA activation at 1000 molar ratio after 48 hrs relative to TPA; parameters: scale not given: the % may be the effect or the level left; conditions: human gammaherpesvirus 4
Procedure, shortened: (§1)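 EBV genome-carrying nonproducer Raji lymphoblastoid cells grown in 10% FBS RPMI 1640. Cells were incubated at 37 °C for 48 h with n-butyric acid (4 mM) and TPA (32 pmol, 20 ng/mL) in DMSO, plus test compound in DMSO. Smears were stained with EA-positive nasopharyngeal carcinoma patient sera and read by indirect immunofluorescence, counting ≥500 cells per assay, run twice. Average EA induction is expressed relative to butyrate+TPA control.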

Raji [2] = assay: Inhibition of 12-O-tetradecanoylphorbol-13-acetate-induced EBV-early antigen activation in human Raji cells assessed as EA activation at 500 molar ratio after 48 hrs relative to TPA; parameters: scale not given: the % may be the effect or the level left; conditions: human gammaherpesvirus 4; procedure, shortened: as §1
Raji [3] = assay: Inhibition of 12-O-tetradecanoylphorbol-13-acetate-induced EBV-early antigen activation in human Raji cells assessed as EA activation at 100 molar ratio after 48 hrs relative to TPA; parameters: scale not given: the % may be the effect or the level left; conditions: human gammaherpesvirus 4; procedure, shortened: as §1
Raji [4] = assay: Inhibition of 12-O-tetradecanoylphorbol-13-acetate-induced EBV-early antigen activation in human Raji cells assessed as EA activation at 10 molar ratio after 48 hrs relative to TPA; parameters: scale not given: the % may be the effect or the level left; conditions: human gammaherpesvirus 4; procedure, shortened: as §1
[5] = Cytotoxicity against human Raji cells assessed as cell viability at 1000 molar ratio by trypan blue assay; conditions: read-out: Activity

| Compound | Activity (Raji [1]) | Activity (Raji [2]) | Activity (Raji [3]) | Activity (Raji [4]) | viability at 1000 molar ratio [5] |
| --- | --- | --- | --- | --- | --- |
| C[C@@]12CC[C@@H]3[C@@](CC[C@H]4[C@@]3(C)CCC[C@@]4(C)C(=O)O)(CC1=O)C2 [ISOSTEVIOL] | 12.3% | 46.7% | 80% | 98.8% | 60% |
| C[C@@]12CC[C@@H]3[C@@](CC1=O)(C2)C(=O)C[C@H]1[C@@]3(C)CCC[C@@]1(C)C(=O)O | 7.4% | 35.1% | 72.3% | 94.5% | 60% |
| C[C@@]12CCC[C@@](C)(C(=O)O)[C@H]1CC[C@@]13CC(=O)[C@@](CO)(CC[C@H]12)C3 | 8.2% | 42.6% | 77% | 95.7% | 60% |
| C[C@@]12C[C@H](O)[C@@H]3[C@@](CC[C@H]4[C@@]3(C)CCC[C@@]4(C)C(=O)O)(CC1=O)C2 | 4% | 39.8% | 74.1% | 91% | 60% |
| C=C1C[C@@]23CC[C@H]4[C@@](C)(CCC[C@@]4(C)C(=O)O[C@@H]4O[C@H](CO)[C@@H](O)[C@H](O)[C@H]4O)[C@@H]2CC[C@]1(O[C@@H]1O[C@H](CO)[C@@H](O)[C@H](O)[C@H]1O[C@@H]1O[C@H](CO)[C@@H](O)[C@H](O)[C@H]1O)C3 [STEVIOSIDE] | 12.5% | 46.2% | 78.9% | 100% | 60% |
| C[C@@]12CC[C@H]3[C@]4(C)CCC[C@@](C)(C(=O)O)[C@H]4C[C@H](O)[C@]3(CC1=O)C2 | 6.9% | 41.7% | 76.3% | 94.6% | 60% |
| C[C@@]12CCC[C@@](C)(C(=O)O)[C@H]1CC[C@]13CC(=O)[C@](C)(C1)[C@H](O)C[C@H]32 | 5.7% | 40% | 75.1% | 93.2% | 60% |
| CC1=C(/C=C/C(C)=C/C=C/C(C)=C/C=C/C=C(C)/C=C/C=C(C)/C=C/C2=C(C)CCCC2(C)C)C(C)(C)CCC1 | 8.6% | – | – | 100% | – |
